Laboratory results as given in PubChem BioAssay AID623912 (Johns Hopkins Ion Channel Center, 2012).
Activity calls are given as the source filed them.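 Rule for the calls: active = peak KCNK3 inhibition above a set limit at some dose, plus a fitted dose-response curve; inactive = no KCNK3 inhibition, or no dose-response curve.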

Each compound was assayed against Potassium channel subfamily K member 3 (Rattus norvegicus) (UniProt O54912) (assay: inhibition of rat KCNK3 channel, SAR follow-up, selectivity assay for KCNK9 inhibitor project, cell-based, FluxOR thallium flux, CRC set 2 (AID 623912)). Details: KCNK3-expressing cells, FluxOR thallium flux fluorescence.
Potassium channel subfamily K member 3 (Rattus norvegicus), sequence (O54912 whole entry, looked up): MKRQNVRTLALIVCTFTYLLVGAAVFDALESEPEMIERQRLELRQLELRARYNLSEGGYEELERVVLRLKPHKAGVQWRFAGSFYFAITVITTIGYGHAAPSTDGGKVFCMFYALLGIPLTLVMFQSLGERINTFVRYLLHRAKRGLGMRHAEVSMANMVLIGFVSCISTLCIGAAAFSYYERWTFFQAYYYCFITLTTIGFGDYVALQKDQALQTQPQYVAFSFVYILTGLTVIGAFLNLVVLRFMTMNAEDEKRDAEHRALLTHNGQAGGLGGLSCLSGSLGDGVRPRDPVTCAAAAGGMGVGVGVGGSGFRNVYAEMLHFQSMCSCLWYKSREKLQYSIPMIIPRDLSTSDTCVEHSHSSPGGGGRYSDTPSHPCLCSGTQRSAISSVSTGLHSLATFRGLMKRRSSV
Summary of the method: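 read-out basis = IC50 from normalized flux signal | assay system = induced KCNK3-expressing CHO cells | probe or stimulus = Tl+/K+ sulfate stimulus buffer (5x stock) | times = dye 90 min, compound 20 min, both room temperature | signal = thallium flux fluorescence with FluxOR thallium-sensitive dye, kinetic reading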

For Cc1cccc(C(=O)Nc2ccccc2NC(=O)c2ccccc2)c1, which IC50 is on record?
Its IC50 is 260 nM.

With Cc1cccc(C(=O)Nc2cccc(NC(=O)c3cccc(C(F)(F)F)c3)c2)c1 as the compound, how does the IC50 read?
Its IC50 is 11 nM.

With CCOc1ccccc1NC(=O)c1cccc(NC(=O)c2cccc(OC)c2)c1 as the compound, how does the IC50 read?
The IC50 was 5 nM.

For CC(C1CC2CCC1C2)n1c(-c2ccco2)nnc1C(F)(F)F (stereo unspecified), which IC50 is on record?
Its IC50 is 1180 nM.

How did the IC50 turn out when CCOc1ccccc1NC(=O)c1cccc(NC(=O)c2ccc(C(F)(F)F)cc2)c1 was run?
The IC50 was 220 nM.

For CC(C1CC2CCC1C2)N(C)C(=O)c1ccco1 (stereo unspecified), which IC50 is on record?
Its IC50 is 6 nM.

Which IC50 does the source give for O=C(Nc1cccc(NC(=O)c2ccoc2)c1)c1ccccc1 here?
The IC50 was 799 nM.

Which IC50 does the source give for CCOc1ccccc1NC(=O)c1cccc(NC(=O)c2ccccc2)c1 here?
The IC50 was 121 nM.

With O=C(Nc1cccc(NC(=O)c2cccc(Cl)c2)c1)c1ccccc1 as the compound, how does the IC50 read?
The IC50 was 120 nM.

With CCOc1ccccc1NC(=O)c1cccc(NC(=O)C2CCCO2)c1 (stereo unspecified) as the compound, how does the IC50 read?
The IC50 was 129 nM.

Which IC50 does the source give for COc1ccc(C(=O)Nc2cccc(NC(=O)c3cccc(C)c3)c2)cc1 here?
Its IC50 is 1330 nM.

With COc1ccccc1-c1n[nH]c(=S)n1C(C)C1CC2CCC1C2 (stereo unspecified) as the compound, how does the IC50 read?
The IC50 was 102 nM.

For CCOc1ccccc1NC(=O)c1cccc(NC(=O)c2ccc(Cl)cc2)c1, which IC50 is on record?
Its IC50 is 139 nM.

How did the IC50 turn out when O=C(Nc1cccc(NC(=O)c2ccccn2)c1)c1ccccc1 was run?
The IC50 was 85.8 nM.

How did the IC50 turn out when CN(C)c1ccc(C(=O)Nc2cccc(NC(=O)c3ccccc3)c2)cc1 was run?
The IC50 was 259 nM.

How did the IC50 turn out when Cc1ccccc1-c1n[nH]c(=S)n1C(C)C1CC2CCC1C2 (stereo unspecified) was run?
The IC50 was 912 nM.

How did the IC50 turn out when CCOc1ccccc1NC(=O)c1cccc(NC(=O)C2CCCCC2)c1 was run?
Its IC50 is 66.9 nM.

How did the IC50 turn out when S=c1[nH]nc(-c2ccco2)n1CC1CC2CCC1C2 (stereo unspecified) was run?
The IC50 was 915 nM.

For COc1ccccc1C(=O)Nc1cccc(NC(=O)c2ccccc2)c1, which IC50 is on record?
The IC50 was 222 nM.

Which IC50 does the source give for CCOc1ccccc1NC(=O)c1cccc(NC(=O)C2CC2)c1 here?
Its IC50 is 1070 nM.

For CC(C1CC2CCC1C2)n1c(-c2cccn2C)n[nH]c1=S (stereo unspecified), which IC50 is on record?
The IC50 was 1080 nM.

For CCOc1ccccc1NC(=O)c1cccc(NC(=O)c2ccccc2C)c1, which IC50 is on record?
Its IC50 is 140 nM.

How did the IC50 turn out when CSc1nnc(-c2ccco2)n1C(C)C1CC2CCC1C2 (stereo unspecified) was run?
Its IC50 is 873 nM.

CCOc1cccc(NC(=O)c2cccc(NC(=O)C3CCCC3)c2)c1 was tested. Which IC50 did it give?
The IC50 was 491 nM.

Same assay, conditions: KCNK3-expressing cells, FluxOR thallium flux fluorescence; at 3 µM (top of the series)

How did the “flux ratio, lower = inhibition” value turn out when COc1cccc(Cc2n[nH]c(=S)n2C(C)C2CC3CCC2C3)c1 (stereo unspecified) was run?
The value was “inactive”.

With Cc1ccc(C(=O)Nc2cccc(NC(=O)c3ccccc3)c2)cc1 as the compound, how does the “flux ratio, lower = inhibition” value read?
The value was “inactive”.
